Experimental data published in ChEMBL document CHEMBL1687878, “Synthesis and biological evaluation of substituted (thieno[2,3-d]pyrimidin-4-ylthio)carboxylic acids as inhibitors of human protein kinase CK2” (Eur J Med Chem, 2011).

Columns and labels:
Casein kinase II = Casein kinase II (Homo sapiens, UniProt P19784+P67870+P68400); assay: Inhibition of recombinant human CK2 activity assessed as [gamma-32P]ATP incorporation into substrate peptide after 20 mins in presence of 50 uM ATP; type: protein-complex assay
In short: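 Radiometric assay with 10 units of recombinant human CK2 in 20 mM Tris-HCl pH 7.5, 50 mM KCl, 10 mM MgCl2. It used 50 µM ATP plus γ-32P ATP (specific activity 100 µCi/µM) and serially diluted inhibitor, run 20 min at 30 °C. The reaction was stopped with 10% phosphoric acid, spotted on phosphocellulose paper, washed with 1% phosphoric acid and Cherenkov-counted. Percent inhibition was taken relative to the DMSO no-inhibitor control, and IC50 was derived from the dilution series.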

[1] = target: Hepatocyte growth factor receptor (Homo sapiens) (UniProt P08581); assay: Inhibition of recombinant human Met kinase assessed as residual activity at 10 uM in presence of 100 uM ATP
In short: (§1)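 Inhibitor was tested at 10 µM with a final ATP of 100 µM. Residual activity is expressed as a percentage of the control without inhibitor.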

[2] = Competitive inhibition of recombinant human CK2 activity by Lineweaver-Burk plot analysis
[3] = target: Mitogen-activated protein kinase 10 (Homo sapiens) (UniProt P53779); assay: Inhibition of recombinant human Jnk3 kinase assessed as residual activity at 10 uM in presence of 100 uM ATP; in short: as §1
[4] = target: Rho-associated protein kinase 1 (Homo sapiens) (UniProt Q13464); assay: Inhibition of recombinant human Rock1 kinase assessed as residual activity at 10 uM in presence of 100 uM ATP; in short: as §1
[5] = target: Angiopoietin-1 receptor (Homo sapiens) (UniProt Q02763); assay: Inhibition of recombinant human Tie2 kinase assessed as residual activity at 10 uM in presence of 100 uM ATP; in short: as §1
[6] = target: T1, Aurora kinase A (Homo sapiens) (UniProt O14965); assay: Inhibition of recombinant human Aurora A kinase assessed as residual activity at 10 uM in presence of 100 uM ATP; in short: as §1
T1 sequence (whole entry): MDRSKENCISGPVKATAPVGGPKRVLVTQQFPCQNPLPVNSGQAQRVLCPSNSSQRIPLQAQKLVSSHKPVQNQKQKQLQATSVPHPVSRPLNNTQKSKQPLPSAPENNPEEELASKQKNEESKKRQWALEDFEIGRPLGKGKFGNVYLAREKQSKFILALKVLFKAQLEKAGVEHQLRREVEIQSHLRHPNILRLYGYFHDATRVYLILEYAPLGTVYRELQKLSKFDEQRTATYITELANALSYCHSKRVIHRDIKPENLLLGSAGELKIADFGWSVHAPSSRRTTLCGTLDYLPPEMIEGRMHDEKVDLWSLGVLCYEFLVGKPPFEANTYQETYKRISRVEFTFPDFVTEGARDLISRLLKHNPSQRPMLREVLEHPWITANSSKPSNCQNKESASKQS

[7] = target: Fibroblast growth factor receptor 1 (Homo sapiens) (UniProt P11362); assay: Inhibition of recombinant human FGFR1 kinase assessed as residual activity at 10 uM in presence of 100 uM ATP; in short: as §1
[8] = target: T2, Mitogen-activated protein kinase kinase kinase 5 (Homo sapiens) (UniProt Q99683); assay: Inhibition of recombinant human Ask1 kinase assessed as residual activity at 10 uM in presence of 100 uM ATP; in short: as §1
T2 sequence (whole entry): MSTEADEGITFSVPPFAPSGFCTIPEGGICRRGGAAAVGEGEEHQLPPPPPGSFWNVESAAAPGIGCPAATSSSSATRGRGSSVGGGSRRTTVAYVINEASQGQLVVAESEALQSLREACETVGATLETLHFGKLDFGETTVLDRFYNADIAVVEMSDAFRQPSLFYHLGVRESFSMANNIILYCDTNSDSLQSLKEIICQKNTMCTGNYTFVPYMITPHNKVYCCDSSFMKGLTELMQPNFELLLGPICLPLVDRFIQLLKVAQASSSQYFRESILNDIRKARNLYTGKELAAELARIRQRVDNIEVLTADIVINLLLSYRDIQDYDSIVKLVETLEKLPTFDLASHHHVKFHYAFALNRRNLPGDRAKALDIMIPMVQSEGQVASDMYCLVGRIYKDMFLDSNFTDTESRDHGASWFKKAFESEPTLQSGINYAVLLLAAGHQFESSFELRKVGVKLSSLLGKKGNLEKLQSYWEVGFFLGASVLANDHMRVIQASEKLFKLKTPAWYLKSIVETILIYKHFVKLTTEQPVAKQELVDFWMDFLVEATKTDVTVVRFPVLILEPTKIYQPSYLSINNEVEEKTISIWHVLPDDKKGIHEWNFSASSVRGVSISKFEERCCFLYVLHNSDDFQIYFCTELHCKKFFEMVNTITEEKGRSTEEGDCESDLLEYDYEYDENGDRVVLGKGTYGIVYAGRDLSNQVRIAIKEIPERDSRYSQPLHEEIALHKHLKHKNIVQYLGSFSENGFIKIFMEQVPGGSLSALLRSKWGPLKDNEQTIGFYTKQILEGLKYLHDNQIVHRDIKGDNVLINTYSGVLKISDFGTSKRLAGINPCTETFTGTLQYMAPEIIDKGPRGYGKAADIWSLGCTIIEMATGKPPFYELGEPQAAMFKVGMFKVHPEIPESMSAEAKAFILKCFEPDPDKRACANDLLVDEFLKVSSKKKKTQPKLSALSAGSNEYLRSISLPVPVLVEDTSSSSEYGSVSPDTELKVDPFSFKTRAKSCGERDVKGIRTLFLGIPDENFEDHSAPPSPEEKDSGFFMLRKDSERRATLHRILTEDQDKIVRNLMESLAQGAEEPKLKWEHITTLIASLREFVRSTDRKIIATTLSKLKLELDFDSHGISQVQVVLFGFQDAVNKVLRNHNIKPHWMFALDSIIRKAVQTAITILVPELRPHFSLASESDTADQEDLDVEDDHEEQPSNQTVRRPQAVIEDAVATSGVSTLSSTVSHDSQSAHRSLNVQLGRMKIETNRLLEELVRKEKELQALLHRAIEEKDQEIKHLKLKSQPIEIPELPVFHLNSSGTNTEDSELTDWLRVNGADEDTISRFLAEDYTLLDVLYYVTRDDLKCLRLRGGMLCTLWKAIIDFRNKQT

[9] = target: Casein kinase II (Homo sapiens) (UniProt P67870+P68400+P19784); assay: Inhibition of recombinant human CK2 kinase assessed as residual activity at 10 uM in presence of 100 uM ATP; type: protein-complex assay
In short: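 CK2 residual activity was measured with 10 µM inhibitor and a final ATP of 100 µM. It is expressed as a percentage of the no-inhibitor control.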

Chain of Casein kinase II (P67870 whole entry): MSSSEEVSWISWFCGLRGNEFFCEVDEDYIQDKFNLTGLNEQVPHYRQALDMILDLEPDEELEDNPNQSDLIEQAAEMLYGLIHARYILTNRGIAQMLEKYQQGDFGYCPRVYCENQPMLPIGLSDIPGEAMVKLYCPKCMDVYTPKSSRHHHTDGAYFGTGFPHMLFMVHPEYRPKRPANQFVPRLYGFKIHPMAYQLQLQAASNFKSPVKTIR
Chain of Casein kinase II (P68400 whole entry): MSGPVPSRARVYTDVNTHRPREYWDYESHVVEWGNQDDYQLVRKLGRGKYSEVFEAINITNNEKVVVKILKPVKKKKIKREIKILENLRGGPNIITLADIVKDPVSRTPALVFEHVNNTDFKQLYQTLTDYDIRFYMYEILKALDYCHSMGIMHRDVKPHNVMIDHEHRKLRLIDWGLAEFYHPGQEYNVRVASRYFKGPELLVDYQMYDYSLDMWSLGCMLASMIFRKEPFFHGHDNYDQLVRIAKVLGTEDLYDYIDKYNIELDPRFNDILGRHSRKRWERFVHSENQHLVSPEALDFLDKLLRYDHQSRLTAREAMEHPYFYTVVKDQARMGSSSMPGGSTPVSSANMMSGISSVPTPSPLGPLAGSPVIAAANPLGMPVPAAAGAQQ
Chain of Casein kinase II (P19784 whole entry): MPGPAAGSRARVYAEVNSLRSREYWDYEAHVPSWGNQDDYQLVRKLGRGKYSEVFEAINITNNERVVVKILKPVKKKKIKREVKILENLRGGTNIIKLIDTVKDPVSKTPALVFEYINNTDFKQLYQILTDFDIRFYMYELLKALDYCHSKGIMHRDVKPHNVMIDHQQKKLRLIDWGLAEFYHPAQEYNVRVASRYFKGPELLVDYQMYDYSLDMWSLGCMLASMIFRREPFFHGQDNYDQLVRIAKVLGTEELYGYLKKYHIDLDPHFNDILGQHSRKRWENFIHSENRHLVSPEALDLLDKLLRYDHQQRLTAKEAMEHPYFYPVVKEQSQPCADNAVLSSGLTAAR
Chain of Fibroblast growth factor receptor 1 (Homo sapiens) (P11362 22-822 limits assumed): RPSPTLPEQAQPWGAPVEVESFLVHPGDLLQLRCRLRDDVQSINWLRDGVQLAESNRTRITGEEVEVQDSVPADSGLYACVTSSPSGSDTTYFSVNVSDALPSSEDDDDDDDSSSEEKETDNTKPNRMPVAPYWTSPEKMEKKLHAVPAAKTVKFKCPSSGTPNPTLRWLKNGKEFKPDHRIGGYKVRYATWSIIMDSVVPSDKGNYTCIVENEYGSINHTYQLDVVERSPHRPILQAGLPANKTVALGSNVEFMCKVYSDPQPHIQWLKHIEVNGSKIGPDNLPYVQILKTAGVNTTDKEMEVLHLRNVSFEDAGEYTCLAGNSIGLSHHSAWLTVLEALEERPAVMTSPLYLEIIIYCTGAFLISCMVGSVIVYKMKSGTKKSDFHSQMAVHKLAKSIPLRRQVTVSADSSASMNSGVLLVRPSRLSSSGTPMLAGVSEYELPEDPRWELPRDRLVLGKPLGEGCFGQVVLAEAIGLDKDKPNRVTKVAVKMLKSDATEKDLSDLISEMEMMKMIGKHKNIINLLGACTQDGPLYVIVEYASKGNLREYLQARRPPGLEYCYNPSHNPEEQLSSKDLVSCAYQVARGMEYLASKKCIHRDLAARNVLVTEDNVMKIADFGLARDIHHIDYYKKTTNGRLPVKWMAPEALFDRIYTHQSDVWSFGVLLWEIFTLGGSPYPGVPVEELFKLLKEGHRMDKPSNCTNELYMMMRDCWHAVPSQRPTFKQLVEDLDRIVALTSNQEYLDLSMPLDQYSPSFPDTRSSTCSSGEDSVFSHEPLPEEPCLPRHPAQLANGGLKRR
Chain of Mitogen-activated protein kinase 10 (Homo sapiens) (P53779 whole entry): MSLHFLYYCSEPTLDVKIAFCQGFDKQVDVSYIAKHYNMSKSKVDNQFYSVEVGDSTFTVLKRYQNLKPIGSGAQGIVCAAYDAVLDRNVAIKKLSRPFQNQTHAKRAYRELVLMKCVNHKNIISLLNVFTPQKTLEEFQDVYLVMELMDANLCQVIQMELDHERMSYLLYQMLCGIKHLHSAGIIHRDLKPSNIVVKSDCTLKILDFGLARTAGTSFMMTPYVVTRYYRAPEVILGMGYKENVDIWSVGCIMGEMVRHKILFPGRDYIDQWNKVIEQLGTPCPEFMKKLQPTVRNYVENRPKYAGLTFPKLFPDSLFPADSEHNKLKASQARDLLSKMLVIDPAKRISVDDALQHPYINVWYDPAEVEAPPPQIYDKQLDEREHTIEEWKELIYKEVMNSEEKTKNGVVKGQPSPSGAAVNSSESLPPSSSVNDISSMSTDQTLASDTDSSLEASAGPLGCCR
Chain of Hepatocyte growth factor receptor (Homo sapiens) (P08581 whole entry): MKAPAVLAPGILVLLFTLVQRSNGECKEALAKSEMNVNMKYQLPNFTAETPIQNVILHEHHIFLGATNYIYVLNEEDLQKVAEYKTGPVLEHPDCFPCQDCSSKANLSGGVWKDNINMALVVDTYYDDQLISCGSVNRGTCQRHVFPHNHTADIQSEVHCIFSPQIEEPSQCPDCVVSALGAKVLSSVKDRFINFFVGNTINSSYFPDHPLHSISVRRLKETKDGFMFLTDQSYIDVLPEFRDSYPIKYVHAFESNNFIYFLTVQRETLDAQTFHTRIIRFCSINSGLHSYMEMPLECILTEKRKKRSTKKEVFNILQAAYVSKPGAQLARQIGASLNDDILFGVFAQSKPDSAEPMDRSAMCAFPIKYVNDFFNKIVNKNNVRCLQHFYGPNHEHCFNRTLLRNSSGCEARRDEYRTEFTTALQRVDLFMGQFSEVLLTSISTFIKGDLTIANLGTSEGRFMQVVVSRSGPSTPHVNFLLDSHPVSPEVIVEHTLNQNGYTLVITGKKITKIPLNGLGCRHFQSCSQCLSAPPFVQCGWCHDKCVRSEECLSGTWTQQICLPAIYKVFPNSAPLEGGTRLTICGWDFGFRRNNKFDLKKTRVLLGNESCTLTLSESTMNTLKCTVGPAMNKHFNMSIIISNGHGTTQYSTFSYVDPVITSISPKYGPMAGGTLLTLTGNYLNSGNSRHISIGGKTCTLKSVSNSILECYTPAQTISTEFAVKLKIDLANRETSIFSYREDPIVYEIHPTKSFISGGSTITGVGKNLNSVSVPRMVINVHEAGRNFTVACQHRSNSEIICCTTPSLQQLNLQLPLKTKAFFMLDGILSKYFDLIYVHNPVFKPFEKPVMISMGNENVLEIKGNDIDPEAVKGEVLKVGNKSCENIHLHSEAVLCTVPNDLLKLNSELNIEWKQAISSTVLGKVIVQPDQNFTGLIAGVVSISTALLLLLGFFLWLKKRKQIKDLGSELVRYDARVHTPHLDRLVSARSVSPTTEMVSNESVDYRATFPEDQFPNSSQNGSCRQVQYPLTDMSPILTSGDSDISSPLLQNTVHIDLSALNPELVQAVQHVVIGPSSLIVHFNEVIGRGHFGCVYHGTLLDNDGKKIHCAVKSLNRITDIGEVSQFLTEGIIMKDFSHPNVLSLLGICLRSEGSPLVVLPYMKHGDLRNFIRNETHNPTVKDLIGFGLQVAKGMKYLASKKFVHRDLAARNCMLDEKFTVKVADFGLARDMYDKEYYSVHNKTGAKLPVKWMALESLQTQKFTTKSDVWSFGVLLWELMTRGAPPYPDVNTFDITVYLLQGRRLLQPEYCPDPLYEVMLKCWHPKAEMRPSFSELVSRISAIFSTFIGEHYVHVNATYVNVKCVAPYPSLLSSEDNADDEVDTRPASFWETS
Chain of Rho-associated protein kinase 1 (Homo sapiens) (Q13464 2-1354 limits assumed): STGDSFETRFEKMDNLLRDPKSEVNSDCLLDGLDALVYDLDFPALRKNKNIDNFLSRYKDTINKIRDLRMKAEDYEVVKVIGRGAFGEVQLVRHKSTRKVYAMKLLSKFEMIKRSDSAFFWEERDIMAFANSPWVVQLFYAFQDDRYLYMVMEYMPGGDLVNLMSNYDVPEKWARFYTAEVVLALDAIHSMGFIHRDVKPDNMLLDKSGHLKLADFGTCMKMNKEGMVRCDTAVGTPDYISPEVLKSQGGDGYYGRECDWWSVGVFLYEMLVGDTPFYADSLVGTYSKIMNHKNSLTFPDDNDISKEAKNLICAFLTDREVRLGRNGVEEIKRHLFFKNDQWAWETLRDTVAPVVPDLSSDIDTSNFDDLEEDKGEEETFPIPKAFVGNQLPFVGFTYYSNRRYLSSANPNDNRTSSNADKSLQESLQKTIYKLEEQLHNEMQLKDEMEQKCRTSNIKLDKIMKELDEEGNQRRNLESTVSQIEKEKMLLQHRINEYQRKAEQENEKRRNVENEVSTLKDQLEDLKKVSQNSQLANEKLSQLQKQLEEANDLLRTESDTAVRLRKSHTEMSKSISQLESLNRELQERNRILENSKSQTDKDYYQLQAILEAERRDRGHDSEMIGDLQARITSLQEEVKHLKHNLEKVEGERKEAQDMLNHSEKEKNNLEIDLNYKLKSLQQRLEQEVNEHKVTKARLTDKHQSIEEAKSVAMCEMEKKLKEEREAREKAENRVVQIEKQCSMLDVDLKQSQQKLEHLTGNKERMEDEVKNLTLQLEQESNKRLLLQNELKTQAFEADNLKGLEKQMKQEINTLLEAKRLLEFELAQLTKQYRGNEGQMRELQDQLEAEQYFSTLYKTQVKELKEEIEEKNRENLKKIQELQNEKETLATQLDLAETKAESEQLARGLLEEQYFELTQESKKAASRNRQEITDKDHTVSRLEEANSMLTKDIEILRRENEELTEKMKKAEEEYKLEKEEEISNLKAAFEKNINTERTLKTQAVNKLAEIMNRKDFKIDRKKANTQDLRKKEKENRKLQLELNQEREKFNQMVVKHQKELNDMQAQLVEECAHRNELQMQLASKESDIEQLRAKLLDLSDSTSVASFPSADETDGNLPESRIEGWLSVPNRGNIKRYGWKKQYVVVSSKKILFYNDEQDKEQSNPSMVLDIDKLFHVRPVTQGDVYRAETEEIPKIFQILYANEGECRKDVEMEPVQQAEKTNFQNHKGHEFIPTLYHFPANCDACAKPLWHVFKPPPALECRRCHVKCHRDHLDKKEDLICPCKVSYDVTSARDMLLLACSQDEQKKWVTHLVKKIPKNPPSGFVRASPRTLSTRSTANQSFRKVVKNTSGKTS

SMILES | IC50 (Casein kinase II) [µM] | other results
Cc1ccc(-c2csc3ncnc(SCCC(=O)O)c23)cc1C | 0.175 | –
O=C(O)CSc1ncnc2scc(-c3ccc(Cl)cc3)c12 | 32 | –
O=C(O)CCSc1ncnc2scc(-c3ccc(F)cc3)c12 | 1.2 | –
O=C(O)CCCSc1ncnc2sc3c(c12)CCCC3 | > 33 | –
O=C(O)CCSc1ncnc2scc(-c3ccc(Cl)cc3)c12 | 0.175 | –
CC(Sc1ncnc2scc(-c3ccccc3)c12)C(=O)O (stereo not given) | 23 | –
CCC(Sc1ncnc2scc(-c3ccc(Cl)cc3)c12)C(=O)O (stereo not given) | > 33 | –
Cc1sc2ncnc(SCC(=O)O)c2c1C | 17.8 | –
O=C(O)CSc1ncnc2sc(-c3ccccc3)cc12 | 1.25 | –
CCOc1ccc(-c2csc3ncnc(SCCC(=O)O)c23)cc1 | 0.125 | Activity [1]: 115%; Activity [3]: 94%; Activity [4]: 115%; Activity [5]: 76%; Activity [6]: 48%; Activity [7]: 99%; Activity [8]: 100%; Activity [9]: 0.86%
CCC(Sc1ncnc2scc(-c3ccc(C)cc3)c12)C(=O)O (stereo not given) | > 33 | –
Cc1cc2c(SCCC(=O)O)ncnc2s1 | 7 | –
Cc1sc2ncnc(SCCC(=O)O)c2c1C | 11.3 | –
Cc1sc2ncnc(SC(C)C(=O)O)c2c1C (stereo not given) | > 33 | –
CC1CCc2c(sc3ncnc(SC(C)C(=O)O)c23)C1 (stereo not given) | 20 | –
CC1CCc2c(sc3ncnc(SCC(=O)O)c23)C1 (stereo not given) | 1.78 | –
Cc1nc(SCCC(=O)O)c2cc(-c3ccccc3)sc2n1 | 3.5 | –
Cc1cc2c(SCC(=O)O)ncnc2s1 | 4 | –

More lines, main results first:

IC50 (Casein kinase II) [µM] | SMILES | other results
> 33 | O=C(O)c1ccc(CSc2ncnc3sc4c(c23)CCCC4)cc1 | –
0.1 | Cc1ccc(-c2csc3ncnc(SCCC(=O)O)c23)cc1 | Activity [1]: 114%; Ki [2]: 0.04 µM; Activity [3]: 104%; Activity [4]: 126%; Activity [5]: 70%; Activity [6]: 23%; Activity [7]: 92%; Activity [8]: 92%; Activity [9]: 0.72%
17 | CC(Sc1ncnc2sc3c(c12)CCCC3)C(=O)O (stereo not given) | –
31 | Cc1ccc(-c2csc3ncnc(SC(C)C(=O)O)c23)cc1 (stereo not given) | –
> 33 | CCC(Sc1ncnc2sc3c(c12)CCCC3)C(=O)O (stereo not given) | –
15.8 | Cc1nc(SCCC(=O)O)c2c3c(sc2n1)CCCC3 | –
17.8 | Cc1sc2ncnc(SCc3cccc(C(=O)O)c3)c2c1C | –
> 33 | Cc1sc2ncnc(SCC(=O)O)c2c1-c1ccccc1 | –
14 | O=C(O)CSc1ncnc2scc(-c3ccc(Br)cc3)c12 | –
30 | O=C(O)CSc1ncnc2scc(-c3ccccc3)c12 | –
